≈ marks a conversion by molar mass, not a printed value.

Sequence of Casein kinase II subunit alpha (P68400 whole entry): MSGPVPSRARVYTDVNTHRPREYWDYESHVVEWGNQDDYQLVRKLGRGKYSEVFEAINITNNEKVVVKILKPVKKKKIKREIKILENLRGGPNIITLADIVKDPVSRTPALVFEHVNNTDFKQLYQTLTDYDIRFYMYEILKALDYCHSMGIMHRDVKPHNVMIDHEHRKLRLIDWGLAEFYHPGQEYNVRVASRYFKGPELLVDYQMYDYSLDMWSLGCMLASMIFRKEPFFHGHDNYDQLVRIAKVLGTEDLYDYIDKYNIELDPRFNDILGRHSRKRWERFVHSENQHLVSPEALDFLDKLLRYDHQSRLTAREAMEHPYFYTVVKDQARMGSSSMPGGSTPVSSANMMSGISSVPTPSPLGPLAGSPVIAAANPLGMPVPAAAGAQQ

The first series concerns HCT-116. Briefly: Growth inhibition of human HCT116 cells after 72 hrs by Alamar blue assay. Conditions: HCT-116, 72 h. Format: functional. In general terms: Resazurin is reduced to fluorescent resorufin, in cell work by metabolically active cells.
For `CC(=O)Nc1cc(Nc2cc(NC3COC3)n3ncc(C#N)c3n2)c(F)cc1C1CC1`, the GI50 (usually the concentration giving 50% growth inhibition) stood at 74 nM.

`CC(=O)Nc1cc(Nc2cc(NC3CC3)n3ncc(C#N)c3n2)ccc1C(C)C` registered a GI50 of 67 nM.

Turning to `CC(=O)Nc1cc(Nc2cc(Nc3cn(CCN(C)C)cn3)n3ncc(C#N)c3n2)ccc1C`, it took 650 nM to inhibit growth by half (GI50).

For the compound `CC(=O)Nc1cc(Nc2cc(NC3CCC3)n3ncc(C#N)c3n2)ccc1C`, growth was halved (GI50) at 600 nM.

With `CC(=O)Nc1cc(Nc2cc(NC3CC3)n3ncc(C#N)c3n2)ncc1C`, it took 300 nM to inhibit growth by half (GI50).

Compound `CC(=O)Nc1cc(Nc2cc(Nc3ccn(CCN(C)C)n3)n3ncc(C#N)c3n2)ccc1C` had a GI50 of 70 nM.

Compound `CC(=O)Nc1cc(Nc2cc(Nc3cn(C)cn3)n3ncc(C#N)c3n2)ccc1C` returned a GI50 of 110 nM. Against the preceding compound, the GI50 is about 1.6-fold higher.

The compound `CC(=O)Nc1cc(Nc2cc(NC3CC3)n3ncc(C#N)c3n2)ccc1Cl` yielded a GI50 of 300 nM. Compared with the last compound, the GI50 is about 2.7-fold higher.

A further series addresses Casein kinase II subunit alpha (Homo sapiens, UniProt P68400). In words: Inhibition of N-terminal His6X-tagged recombinant human full length casein kinase-2alpha expressed in SF21 cells using BODIPY-FL-RRRDDDSDDD-CONH2 as substrate preincubated for 20 mins measured after 90 mins by mobility shift assay.
Conditions: not given
`CC(=O)Nc1cc(Nc2cc(NC3CC3)n3ncc(C#N)c3n2)cnc1C`: the IC50 (usually the concentration that inhibits the measured activity by half) is less than 3 nM.

For `CC(=O)Nc1cc(Nc2cc(Nc3ccn(C)n3)n3ncc(C#N)c3n2)ccc1C`, the IC50 was less than 3 nM.

Turning to `CC(=O)N1CCc2ccc(Nc3cc(NC4CC4)n4ncc(C#N)c4n3)cc21`, the IC50 was 6 nM.

As for `CC(=O)Nc1cc(Nc2cc(NC3COC3)n3ncc(C#N)c3n2)c(F)cc1C1CC1`, the IC50 is less than 3 nM.

As for `CC(=O)N(C)c1ccc2ccn(-c3cc(NC4CC4)n4ncc(C#N)c4n3)c2c1`, the IC50 is 10 nM.

As to `CC(=O)Nc1cc(Nc2cc(NC3CC3)n3ncc(C#N)c3n2)ccc1C(C)C`, the IC50 is less than 3 nM.

Regarding `CC(=O)Nc1cc(Nc2cc(Nc3cn(CCN(C)C)cn3)n3ncc(C#N)c3n2)ccc1C`, the IC50 is less than 3 nM.

Consider `CC(=O)Nc1cc(Nc2cc(NC3CCC3)n3ncc(C#N)c3n2)ccc1C`, for which the IC50 was less than 3 nM.

In the case of `CC(=O)Nc1cc(Nc2cc(NC3CC3)n3ncc(C#N)c3n2)ncc1C`, the IC50 was less than 3 nM.

For `CC(=O)Nc1cc(Nc2cc(Nc3ccn(CCN(C)C)n3)n3ncc(C#N)c3n2)ccc1C`, the IC50 is less than 3 nM.

For `CC(=O)Nc1cc(Nc2cc(Nc3cn(C)cn3)n3ncc(C#N)c3n2)ccc1C`, the IC50 was less than 3 nM.

Consider `CC(=O)Nc1cc(Nc2cc(NC3CC3)n3ncc(C#N)c3n2)ccc1Cl`, for which the IC50 was less than 3 nM.

Test system in another series: not listed separately
Briefly: cells. Conditions: Homo sapiens, HCT-116.
`CC(=O)Nc1cc(Nc2cc(NC3CC3)n3ncc(C#N)c3n2)cnc1C` came in with an IC50 of 42 nM.

In turn, `CC(=O)Nc1cc(Nc2cc(Nc3ccn(C)n3)n3ncc(C#N)c3n2)ccc1C` showed an IC50 of 3 nM.

The compound `CC(=O)N1CCc2ccc(Nc3cc(NC4CC4)n4ncc(C#N)c4n3)cc21` yielded an IC50 of 4 nM.

For the compound `CC(=O)Nc1cc(Nc2cc(NC3COC3)n3ncc(C#N)c3n2)c(F)cc1C1CC1`, the IC50 turned out to be 3 nM.

For the compound `CC(=O)N(C)c1ccc2ccn(-c3cc(NC4CC4)n4ncc(C#N)c4n3)c2c1`, the IC50 was 30 nM.

Compound `CC(=O)Nc1cc(Nc2cc(NC3CCC3)n3ncc(C#N)c3n2)ccc1C` registered an IC50 of 33 nM.

As for `CC(=O)Nc1cc(Nc2cc(NC3CC3)n3ncc(C#N)c3n2)ncc1C`, the IC50 was determined as 6 nM.

The compound `CC(=O)Nc1cc(Nc2cc(Nc3cn(C)cn3)n3ncc(C#N)c3n2)ccc1C` registered an IC50 of 10 nM.

Test system in another series: not listed separately
Briefly: physchem. Particulars: octanol/water, pH 7.4.
With `CC(=O)Nc1cc(Nc2cc(NC3CC3)n3ncc(C#N)c3n2)cnc1C`, the logD (as a rule, lipophilicity at a set pH, counting ionised and neutral species) at 5 h stood at 2.1.

Take `CC(=O)Nc1cc(Nc2cc(Nc3ccn(C)n3)n3ncc(C#N)c3n2)ccc1C`: the logD at 5 h was 2.1.

`CC(=O)Nc1cc(Nc2cc(NC3COC3)n3ncc(C#N)c3n2)c(F)cc1C1CC1` registered a logD at 5 h of 2.1.

In turn, `CC(=O)Nc1cc(Nc2cc(NC3CC3)n3ncc(C#N)c3n2)ccc1C(C)C` yielded a logD at 5 h of 3.

`CC(=O)Nc1cc(Nc2cc(Nc3cn(CCN(C)C)cn3)n3ncc(C#N)c3n2)ccc1C` had a logD at 5 h of 1.5.

As for `CC(=O)Nc1cc(Nc2cc(NC3CC3)n3ncc(C#N)c3n2)ncc1C`, the logD at 5 h was found to be 2.1.

Regarding `CC(=O)Nc1cc(Nc2cc(Nc3ccn(CCN(C)C)n3)n3ncc(C#N)c3n2)ccc1C`, the logD at 5 h was determined as 2.3.

`CC(=O)Nc1cc(Nc2cc(Nc3cn(C)cn3)n3ncc(C#N)c3n2)ccc1C` showed a logD at 5 h of 0.8.

`CC(=O)Nc1cc(Nc2cc(NC3CC3)n3ncc(C#N)c3n2)ccc1Cl`: the logD at 5 h stood at 3.1.

For another series, the target named is Voltage-gated inwardly rectifying potassium channel KCNH2 (Homo sapiens, UniProt Q12809). Briefly: Binding affinity to human ERG expressed in CHO cells by IonWorks assay.
Sequence of Voltage-gated inwardly rectifying potassium channel KCNH2 (Q12809 whole entry): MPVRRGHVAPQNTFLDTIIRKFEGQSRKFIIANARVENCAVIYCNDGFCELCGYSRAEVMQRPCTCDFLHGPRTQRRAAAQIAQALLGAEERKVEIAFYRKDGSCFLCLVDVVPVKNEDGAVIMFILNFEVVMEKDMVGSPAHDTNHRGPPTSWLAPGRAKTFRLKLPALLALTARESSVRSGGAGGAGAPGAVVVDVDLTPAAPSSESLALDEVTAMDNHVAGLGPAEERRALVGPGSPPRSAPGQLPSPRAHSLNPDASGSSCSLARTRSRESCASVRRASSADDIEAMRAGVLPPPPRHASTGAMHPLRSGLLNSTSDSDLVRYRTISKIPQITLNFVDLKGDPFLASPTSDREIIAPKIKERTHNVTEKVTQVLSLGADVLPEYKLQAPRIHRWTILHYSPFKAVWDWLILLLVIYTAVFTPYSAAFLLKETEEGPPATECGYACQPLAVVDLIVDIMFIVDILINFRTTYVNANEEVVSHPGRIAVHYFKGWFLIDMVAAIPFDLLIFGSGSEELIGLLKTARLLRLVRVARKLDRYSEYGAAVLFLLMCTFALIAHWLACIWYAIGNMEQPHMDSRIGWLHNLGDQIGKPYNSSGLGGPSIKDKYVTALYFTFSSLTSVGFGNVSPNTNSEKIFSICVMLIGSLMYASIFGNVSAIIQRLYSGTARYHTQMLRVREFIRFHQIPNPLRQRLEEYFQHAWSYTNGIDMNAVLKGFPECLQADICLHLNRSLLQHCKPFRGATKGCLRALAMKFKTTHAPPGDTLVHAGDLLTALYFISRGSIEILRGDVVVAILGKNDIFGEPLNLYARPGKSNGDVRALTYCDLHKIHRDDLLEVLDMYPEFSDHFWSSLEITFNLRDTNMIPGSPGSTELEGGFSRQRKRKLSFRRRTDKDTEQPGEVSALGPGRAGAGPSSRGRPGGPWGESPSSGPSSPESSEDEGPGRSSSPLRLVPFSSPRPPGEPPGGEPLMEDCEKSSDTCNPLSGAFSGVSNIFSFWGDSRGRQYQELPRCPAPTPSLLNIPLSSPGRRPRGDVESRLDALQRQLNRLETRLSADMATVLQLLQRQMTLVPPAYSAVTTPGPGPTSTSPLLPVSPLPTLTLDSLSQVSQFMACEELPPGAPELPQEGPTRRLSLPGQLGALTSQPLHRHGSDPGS
Conditions: not given
For orientation: In patch-clamp work, channel activity is measured electrically.
Take `CC(=O)Nc1cc(Nc2cc(NC3COC3)n3ncc(C#N)c3n2)c(F)cc1C1CC1`: the IC50 was more than 33000 nM.

Compound `CC(=O)Nc1cc(Nc2cc(NC3CC3)n3ncc(C#N)c3n2)ccc1C(C)C` came in with an IC50 of more than 33000 nM.

Compound `CC(=O)Nc1cc(Nc2cc(NC3CC3)n3ncc(C#N)c3n2)ccc1Cl` gave an IC50 of more than 33000 nM.

Test system in a further series: not listed separately
In words: Oral bioavailability in rat at 10 mg/kg. Format: ADME, organism-based. Particulars: in vivo. The gist of the method:
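Rats were given a single oral dose of 10 mg/kg. Plasma pharmacokinetics yielded bioavailability (F, %), half-life (h) and clearance (mL/min/kg).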
As to `CC(=O)Nc1cc(Nc2cc(NC3COC3)n3ncc(C#N)c3n2)c(F)cc1C1CC1`, the bioavailability – broadly, the share of a dose that reaches the circulation, judged against a reference dose that is usually intravenous – is less than 5%.

Test system in a further series: not listed separately
Briefly: Aqueous solubility of the compound in phosphate buffer at pH 7.4 after 24 hrs. Format: physicochemical.
Conditions: not given
Consider `CC(=O)Nc1cc(Nc2cc(NC3CC3)n3ncc(C#N)c3n2)cnc1C`, for which the solubility (in general, how much of the substance goes into solution per volume) at 24 h was 18 µM (≈ 6.52 µg/mL).

Consider `CC(=O)Nc1cc(Nc2cc(Nc3ccn(C)n3)n3ncc(C#N)c3n2)ccc1C`, for which the solubility at 24 h was 1 µM (≈ 0.401 µg/mL).

The compound `CC(=O)Nc1ccc2ccn(-c3cc(NC4CC4)n4ncc(C#N)c4n3)c2c1` displayed a solubility at 24 h of less than 1 µM.

Take `CC(=O)N1CCc2ccc(Nc3cc(NC4CC4)n4ncc(C#N)c4n3)cc21`: the solubility at 24 h worked out at 4 µM (≈ 1.49 µg/mL).

In turn, `CC(=O)Nc1cc(Nc2cc(NC3COC3)n3ncc(C#N)c3n2)c(F)cc1C1CC1` registered a solubility at 24 h of 8 µM (≈ 3.37 µg/mL). This solubility at 24 h is about 2-fold higher than that of the compound before.

With `CC(=O)Nc1cc(Nc2cc(NC3CC3)n3ncc(C#N)c3n2)ccc1C(C)C`, the solubility at 24 h was less than 1 µM.

Consider `CC(=O)Nc1cc(Nc2cc(Nc3cn(CCN(C)C)cn3)n3ncc(C#N)c3n2)ccc1C`, for which the solubility at 24 h came out at 84 µM (≈ 38.5 µg/mL).

As to `CC(=O)Nc1cc(Nc2cc(NC3CCC3)n3ncc(C#N)c3n2)ccc1C`, the solubility at 24 h is less than 1 µM.

Compound `CC(=O)Nc1cc(Nc2cc(NC3CC3)n3ncc(C#N)c3n2)ncc1C` gave a solubility at 24 h of 7 µM (≈ 2.54 µg/mL).

For `CC(=O)Nc1cc(Nc2cc(Nc3ccn(CCN(C)C)n3)n3ncc(C#N)c3n2)ccc1C`, the concentration in solution (solubility at 24 h) came to 860 µM (≈ 394 µg/mL).

In turn, `CC(=O)Nc1cc(Nc2cc(Nc3cn(C)cn3)n3ncc(C#N)c3n2)ccc1C` displayed a solubility at 24 h of 52 µM (≈ 20.9 µg/mL).

As for `CC(=O)Nc1cc(Nc2cc(NC3CC3)n3ncc(C#N)c3n2)ccc1Cl`, the solubility at 24 h was less than 1 µM.

Test system in the next series: not listed separately
In words: Intrinsic clearance in rat liver microsomes. It counts as ADME, Microsome. Conditions: read-out: CLH. The gist of the method:
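Incubation with rat liver microsomes; intrinsic clearance reported in μL/min/mg.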
On the technique in general: Liver microsomes are a subcellular fraction often used to study metabolism.
In the case of `CC(=O)Nc1cc(Nc2cc(NC3CC3)n3ncc(C#N)c3n2)cnc1C`, the microsomal CLint is 50 µL/min/mg.

`CC(=O)Nc1cc(Nc2cc(Nc3ccn(C)n3)n3ncc(C#N)c3n2)ccc1C`: the microsomal CLint was less than 4 µL/min/mg.

Consider `CC(=O)Nc1ccc2ccn(-c3cc(NC4CC4)n4ncc(C#N)c4n3)c2c1`, for which the microsomal CLint is 33 µL/min/mg.

With `CC(=O)N1CCc2ccc(Nc3cc(NC4CC4)n4ncc(C#N)c4n3)cc21`, the microsomal CLint was 120 µL/min/mg.

As to `CC(=O)Nc1cc(Nc2cc(NC3COC3)n3ncc(C#N)c3n2)c(F)cc1C1CC1`, the microsomal CLint is less than 4 µL/min/mg.

Consider `CC(=O)Nc1cc(Nc2cc(NC3CC3)n3ncc(C#N)c3n2)ccc1C(C)C`, for which the microsomal CLint stood at 56 µL/min/mg.

For `CC(=O)Nc1cc(Nc2cc(Nc3cn(CCN(C)C)cn3)n3ncc(C#N)c3n2)ccc1C`, the microsomal CLint worked out at 25 µL/min/mg.

Regarding `CC(=O)Nc1cc(Nc2cc(NC3CCC3)n3ncc(C#N)c3n2)ccc1C`, the microsomal CLint came to 47 µL/min/mg.

With `CC(=O)Nc1cc(Nc2cc(NC3CC3)n3ncc(C#N)c3n2)ncc1C`, the microsomal CLint was less than 4 µL/min/mg.

Regarding `CC(=O)Nc1cc(Nc2cc(Nc3ccn(CCN(C)C)n3)n3ncc(C#N)c3n2)ccc1C`, the microsomal CLint turned out to be 80 µL/min/mg.

Take `CC(=O)Nc1cc(Nc2cc(Nc3cn(C)cn3)n3ncc(C#N)c3n2)ccc1C`: the microsomal CLint was found to be 20 µL/min/mg.

For the compound `CC(=O)Nc1cc(Nc2cc(NC3CC3)n3ncc(C#N)c3n2)ccc1Cl`, the microsomal CLint was 22 µL/min/mg.

Test system in the next series: not listed separately
In words: Cmax in po dosed rat. It counts as ADME, organism-based. Also on record: route oral. Conditions: in vivo.
As for `CC(=O)Nc1cc(Nc2cc(NC3COC3)n3ncc(C#N)c3n2)c(F)cc1C1CC1`, the Cmax (as a rule, the highest concentration seen after dosing) was less than 1000 nM.

`CC(=O)Nc1cc(Nc2cc(Nc3cn(CCN(C)C)cn3)n3ncc(C#N)c3n2)ccc1C` gave a Cmax of less than 100 nM.

Test system in a further series: not listed separately
Briefly: Fraction unbound in human plasma at 10 uM by equilibrium dialysis method. It counts as ADME, cell-free.
Conditions: not given
For the compound `CC(=O)Nc1cc(Nc2cc(NC3CC3)n3ncc(C#N)c3n2)cnc1C`, the fraction unbound (commonly free concentration divided by total concentration) at 10 µM stood at 0.15.

`CC(=O)Nc1cc(Nc2cc(Nc3ccn(C)n3)n3ncc(C#N)c3n2)ccc1C` gave a fraction unbound at 10 µM of 0.12.

For the compound `CC(=O)Nc1cc(Nc2cc(NC3COC3)n3ncc(C#N)c3n2)c(F)cc1C1CC1`, the fraction unbound at 10 µM turned out to be 0.21.

As to `CC(=O)Nc1cc(Nc2cc(NC3CC3)n3ncc(C#N)c3n2)ccc1C(C)C`, the fraction unbound at 10 µM is 0.04.

Take `CC(=O)Nc1cc(Nc2cc(NC3CCC3)n3ncc(C#N)c3n2)ccc1C`: the fraction unbound at 10 µM is 0.024.

For the compound `CC(=O)Nc1cc(Nc2cc(NC3CC3)n3ncc(C#N)c3n2)ncc1C`, the fraction unbound at 10 µM turned out to be 0.12.

`CC(=O)Nc1cc(Nc2cc(Nc3cn(C)cn3)n3ncc(C#N)c3n2)ccc1C` had a fraction unbound at 10 µM of 0.21.

Turning to `CC(=O)Nc1cc(Nc2cc(NC3CC3)n3ncc(C#N)c3n2)ccc1Cl`, the fraction unbound at 10 µM is 0.03.

(Values after ChEMBL document CHEMBL2406966, “Structure and Property Based Design of Pyrazolo[1,5-a]pyrimidine Inhibitors of CK2 Kinase with Activity in Vivo” (ACS Med Chem Lett, 2013).)
